Data as given in ChEMBL document CHEMBL3734693, “Discovery of potent, selective, and orally bioavailable inhibitors of interleukin-1 receptor-associate kinase-4” (Bioorg Med Chem Lett, 2015).
pIC50, pKi: −log10 of the molar value. Converted amounts (≈) assume the structure as drawn.

What was measured:
[1] = Solubility of the compound at pH 7.4; type: physicochemical; details: buffer
[2] = Permeability of the compound; type: ADME; details: not told; read-out: permeability
[3] = target: T1, Interleukin-1 receptor-associated kinase 4 (Homo sapiens, UniProt Q9NWZ3); assay: Inhibition of recombinant full length IRAK-4 (unknown origin) using the biotinylated substrate RRRVTSPARRS by chemiluminescent ELISA
T1 sequence (Q9NWZ3 whole entry): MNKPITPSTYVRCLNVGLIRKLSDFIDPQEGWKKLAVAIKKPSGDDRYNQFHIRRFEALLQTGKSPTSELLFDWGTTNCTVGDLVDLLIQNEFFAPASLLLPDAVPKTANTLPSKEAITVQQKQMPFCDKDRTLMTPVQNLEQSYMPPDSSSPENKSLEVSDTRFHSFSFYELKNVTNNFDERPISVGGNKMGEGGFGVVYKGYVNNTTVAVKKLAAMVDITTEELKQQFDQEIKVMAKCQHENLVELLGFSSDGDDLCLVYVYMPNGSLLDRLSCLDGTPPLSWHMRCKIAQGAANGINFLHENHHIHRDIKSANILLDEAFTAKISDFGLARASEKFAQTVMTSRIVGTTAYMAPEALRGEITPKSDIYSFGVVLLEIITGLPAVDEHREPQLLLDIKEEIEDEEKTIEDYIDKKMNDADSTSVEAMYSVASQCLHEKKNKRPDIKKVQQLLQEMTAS

[4] = Clearance in rat at 0.5 mg/kg, iv and 2 mg/kg, po; type: ADME, organism-based; details: in vivo
Outline: (§1)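 Rats were given the compound intravenously at 0.5 mg/kg and orally at 2.0 mg/kg. Clearance, half-life, AUC and oral bioavailability were determined from these two dosings.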

[5] = Half-life in rat at 0.5 mg/kg, iv and 2 mg/kg, po; type: ADME, organism-based; details: in vivo; outline: as §1
[6] = Oral bioavailability in rat at 2 mg/kg; type: ADME, organism-based; details: in vivo; outline: as §1
[7] = test system: Rattus norvegicus; assay: AUC in rat at 0.5 mg/kg, iv and 2 mg/kg, po; type: ADME, organism-based; details: in vivo; outline: as §1
[8] = target: Interleukin-1 receptor-associated kinase 1 (Homo sapiens, UniProt P51617); assay: Inhibition of IRAK-1 (unknown origin)
Chain of Interleukin-1 receptor-associated kinase 1 (P51617 whole entry): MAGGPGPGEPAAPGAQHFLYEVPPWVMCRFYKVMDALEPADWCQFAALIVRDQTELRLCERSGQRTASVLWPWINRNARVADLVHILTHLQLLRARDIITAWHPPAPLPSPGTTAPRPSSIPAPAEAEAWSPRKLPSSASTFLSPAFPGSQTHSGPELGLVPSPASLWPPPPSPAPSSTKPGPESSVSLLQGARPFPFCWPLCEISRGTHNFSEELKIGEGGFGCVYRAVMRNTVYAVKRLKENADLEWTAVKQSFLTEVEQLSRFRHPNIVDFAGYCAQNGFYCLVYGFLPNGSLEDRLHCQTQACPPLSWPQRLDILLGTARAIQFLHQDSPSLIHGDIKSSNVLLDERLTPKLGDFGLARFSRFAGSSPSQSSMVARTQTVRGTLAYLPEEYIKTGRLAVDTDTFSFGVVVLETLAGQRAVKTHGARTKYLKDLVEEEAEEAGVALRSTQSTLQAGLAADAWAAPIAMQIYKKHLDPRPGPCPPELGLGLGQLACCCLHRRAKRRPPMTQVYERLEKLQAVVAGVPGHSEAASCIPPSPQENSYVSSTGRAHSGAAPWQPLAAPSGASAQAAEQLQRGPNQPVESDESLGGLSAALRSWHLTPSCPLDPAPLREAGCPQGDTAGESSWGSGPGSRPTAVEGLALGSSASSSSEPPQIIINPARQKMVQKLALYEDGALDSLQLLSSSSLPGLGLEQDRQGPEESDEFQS

[9] = Inhibition of Interleukin-1 induced Nuclear factor-kappa-B activation in primary human monocyte by electrophoretic mobility shift assay
[10] = target: T2, Mitogen-activated protein kinase kinase kinase 7 (Homo sapiens, UniProt O43318); assay: Inhibition of TAK1 (unknown origin)
T2 sequence (O43318 whole entry): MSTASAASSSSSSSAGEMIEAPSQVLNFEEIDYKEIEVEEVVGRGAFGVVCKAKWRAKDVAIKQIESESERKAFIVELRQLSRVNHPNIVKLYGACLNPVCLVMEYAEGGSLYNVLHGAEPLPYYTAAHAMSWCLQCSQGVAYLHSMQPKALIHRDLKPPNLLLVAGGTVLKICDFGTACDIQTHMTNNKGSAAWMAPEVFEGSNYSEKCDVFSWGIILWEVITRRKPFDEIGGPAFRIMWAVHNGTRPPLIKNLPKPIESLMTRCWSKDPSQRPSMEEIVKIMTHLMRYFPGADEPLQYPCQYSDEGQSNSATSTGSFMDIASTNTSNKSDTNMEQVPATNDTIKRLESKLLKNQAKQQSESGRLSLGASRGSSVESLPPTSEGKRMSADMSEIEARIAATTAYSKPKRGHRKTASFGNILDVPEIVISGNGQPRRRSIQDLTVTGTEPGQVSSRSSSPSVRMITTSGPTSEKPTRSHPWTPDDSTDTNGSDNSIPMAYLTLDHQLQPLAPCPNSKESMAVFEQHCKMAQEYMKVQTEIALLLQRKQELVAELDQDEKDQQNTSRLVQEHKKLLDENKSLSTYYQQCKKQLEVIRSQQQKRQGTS

[11] = species on record: Homo sapiens; assay: Selectivity for recombinant IRAK-4 (unknown origin) over Akt1 (unknown origin)
[12] = species on record: Homo sapiens; assay: Selectivity for recombinant IRAK-4 (unknown origin) over CaMK (unknown origin)
[13] = species on record: Homo sapiens; assay: Ratio of Ki for TAK1 (unknown origin) to Ki for recombinant full length IRAK-4 (unknown origin)
[14] = species on record: Homo sapiens; assay: Ratio of Ki for IRAK-1 (unknown origin) to Ki for recombinant full length IRAK-4 (unknown origin)
[15] = species on record: Homo sapiens; assay: Selectivity for recombinant IRAK-4 (unknown origin) over CDK2 (unknown origin)
[16] = species on record: Homo sapiens; assay: Selectivity for recombinant IRAK-4 (unknown origin) over pp60SRC (unknown origin)
[17] = species on record: Homo sapiens; assay: Selectivity for recombinant IRAK-4 (unknown origin) over PKC (unknown origin)
[18] = species on record: Homo sapiens; assay: Selectivity for recombinant IRAK-4 (unknown origin) over PKA (unknown origin)
[19] = species on record: Homo sapiens; assay: Selectivity for recombinant IRAK-4 (unknown origin) over EGFRK (unknown origin)
[20] = species on record: Homo sapiens; assay: Selectivity for recombinant IRAK-4 (unknown origin) over LCK (unknown origin)

| SMILES | pKi [3] | pKi [8] | pIC50 [9] | pKi [10] | also measured |
| --- | --- | --- | --- | --- | --- |
| O=C(Nc1nc2cc(CO)ccc2n1[C@H]1CC[C@H](O)CC1)c1cccc([N+](=O)[O-])c1 | 7.96 | – | – | – | solubility [1]: 4.9 µg/mL (≈ 11.9 µM); Papp [2]: < 1 ×10⁻⁶ cm/s |
| O=C(Nc1nc2cc(CN3CCCCC3)ccc2n1-c1ccccc1)c1cccc(C(F)(F)F)c1 | 8.55 | 6.22 | 6.52 | 5.60 | clearance [4]: 9 mL/min/kg; half-life [5]: 1420 min; bioavailability [6]: 46%; AUC [7]: 1020 ng·h/mL |
| O=C(Nc1nc2cc(F)ccc2n1[C@H]1CC[C@H](CO)CC1)c1cccc([N+](=O)[O-])c1 | 8.19 | – | – | – | – |
| O=C(Nc1nc2cc(CN3CCOCC3)ccc2n1[C@H]1CC[C@H](O)CC1)c1cccc([N+](=O)[O-])c1 | 8.42 | – | – | – | solubility [1]: 29 µg/mL (≈ 60.5 µM); Papp [2]: < 1 ×10⁻⁶ cm/s |
| O=C(Nc1nc2cc(CN3CCCCC3)ccc2n1[C@H]1CC[C@@H](CO)CC1)c1cccc(C(F)(F)F)c1 | 9.38 | 7.14 | > 7.00 | 6.89 | – |
| CC(C)(C)C(=O)Nc1ccc2c(c1)nc(NC(=O)c1cccc(C(F)(F)F)c1)n2[C@H]1CC[C@@H](CO)CC1 | 9.47 | – | 7.00 | 5.60 | – |
| O=C(Nc1nc2cc(CN3CCCCC3)ccc2n1[C@H]1CC[C@H](O)CC1)c1cccc([N+](=O)[O-])c1 | 8.55 | 7.74 | – | 7.82 | clearance [4]: 41.7 mL/min/kg; Selectivity ratio [11]: > 100; Selectivity ratio [12]: > 100; Ratio Ki [13]: 5.3; Ratio Ki [14]: 6.4; half-life [5]: 126 min; solubility [1]: > 50 µg/mL; bioavailability [6]: 16%; AUC [7]: 124 ng·h/mL; Selectivity ratio [15]: > 100; Papp [2]: 6.6 ×10⁻⁶ cm/s; Selectivity ratio [16]: > 100; Selectivity ratio [17]: > 100; Selectivity ratio [18]: > 100; Selectivity ratio [19]: > 100; Selectivity ratio [20]: > 100 |
| O=C(Nc1nc2cc(F)ccc2n1[C@H]1CC[C@@H](CO)CC1)c1cccc([N+](=O)[O-])c1 | 8.80 | – | – | – | – |
| O=C(Nc1nc2ccc(CO)cc2n1[C@H]1CC[C@@H](CO)CC1)c1cccc(C(F)(F)F)c1 | 9.32 | – | > 7.00 | 5.89 | – |
| O=C(Nc1nc2cc(F)ccc2n1[C@H]1CC[C@@H](CO)C1)c1cccc([N+](=O)[O-])c1 | 8.11 | – | – | – | – |
| CC(C)(C)C(=O)Oc1ccc2c(c1)nc(NC(=O)c1cccc([N+](=O)[O-])c1)n2-c1ccc(CCCO)cc1 | – | – | – | – | pIC50 [8]: 6.05; pIC50 [3]: 6.82 |
| O=C(Nc1nc2cc(F)ccc2n1CCCO)c1cccc([N+](=O)[O-])c1 | 7.41 | – | – | – | – |
| O=C(Nc1nc2ccc(F)cc2[nH]1)c1cccc([N+](=O)[O-])c1 | 5.35 | – | – | – | – |
| O=C(Nc1nc2cc(CN3CCCCC3)ccc2n1-c1ccc(CCO)cc1)c1cccc(C(F)(F)F)c1 | 8.89 | 7.92 | > 7.00 | 6.15 | clearance [4]: 36.7 mL/min/kg; half-life [5]: 78 min; bioavailability [6]: 19%; AUC [7]: 175 ng·h/mL |
| O=C(Nc1nc2cc(CN3CCCCC3)ccc2n1-c1ccccc1)c1cccc([N+](=O)[O-])c1 | 8.09 | 6.43 | 7.00 | 6.10 | – |
| O=C(Nc1nc2cc(F)ccc2n1[C@H]1CC[C@H](O)CC1)c1cccc([N+](=O)[O-])c1 | 8.19 | – | – | – | – |
| O=C(Nc1nc2cc(CN3CCCC3=O)ccc2n1[C@H]1CC[C@H](O)CC1)c1cccc([N+](=O)[O-])c1 | 9.30 | – | – | – | solubility [1]: 0.8 µg/mL (≈ 1.68 µM); Papp [2]: < 1 ×10⁻⁶ cm/s |
| O=C(Nc1nc2cc(F)ccc2n1[C@H]1CC[C@H](CO)C1)c1cccc([N+](=O)[O-])c1 | 7.96 | – | – | – | – |
| O=C(Nc1nc2cc(CN3CCCCC3)ccc2n1[C@H]1CC[C@@H](CO)CC1)c1cccc([N+](=O)[O-])c1 | 9.15 | 7.32 | – | 7.52 | clearance [4]: 40 mL/min/kg; Ratio Ki [13]: 43; Ratio Ki [14]: 68; half-life [5]: 288 min; bioavailability [6]: 10%; AUC [7]: 84 ng·h/mL |
